Holding throughout (format): functional
The test system of assay [1] is HL-60. In words: Growth inhibition of human HL60 cells after 3 days by trypan blue method. The essentials: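 HL-60 cells grown in RPMI-1640 with 10% heat-inactivated FBS, 1 mM L-glutamine, penicillin/streptomycin. Log-phase cells seeded at 1 × 10⁵ cells/mL and exposed to a range of concentrations for 3 days, in triplicate. Total cells counted on a hemocytometer, with trypan blue marking nonviable cells. Growth inhibition taken relative to untreated control; IG₅₀ from regression of concentration-response data; mean ± SE of three independent experiments.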

Assay [2] has as its system HL-60. The assay is described as follows: Induction of cell differentiation of human HL60 cells after 3 days by NBT reduction method. On the set-up: concentration or dose not given beside the values. Summed up:
(§1)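 HL-60 cells in RPMI-1640 with 10% heat-inactivated FBS, seeded at 1 × 10⁵ cells/mL in log phase and treated 3 days at nontoxic concentrations. Differentiation scored by NBT reduction as percentage of NBT-positive cells among 200 counted; mean ± SE of three independent experiments.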

The test system of assay [3] is HL-60. The assay is described as follows: Induction of cell differentiation of human HL60 cells at 100 uM after 3 days by NBT reduction method. Summed up: as §1

Results on nine molecules are retold here after ChEMBL document CHEMBL1157948, “Triterpenoids from the resin of Styrax tonkinensis and their antiproliferative and differentiation effects in human leukemia HL-60 cells” (2006).

Each structure is given as a SMILES string.

`CC1(C)CC[C@]2(C(=O)O)CC[C@]3(C)C(=CC[C@@H]4[C@@]5(C)CCC(=O)C(C)(C)[C@@H]5[C@H](O)C[C@]43C)[C@@H]2C1` had an IG50 in the assay on HL-60 [1] of 14.2 µM. In the assay on HL-60 [2], this molecule returned an Activity of less than 10%.

Consider `CC1(C)CC[C@]2(C(=O)O)CC[C@]3(C)C(=CC[C@@H]4[C@@]5(C)CCC(=O)C(C)(C)[C@@H]5CC[C@]43C)[C@@H]2[C@@H]1O`, for which the IG50 in the assay on HL-60 [1] was found to be 41 µM. In addition, the Activity in the assay on HL-60 [2] is given as less than 10%.

Turning to `CC1(C)CC[C@]2(C(=O)O)CC[C@]3(C)C(=CC(=O)[C@@H]4[C@@]5(C)CC[C@H](O)C(C)(C)[C@@H]5[C@H](O)C[C@]43C)[C@@H]2C1`, the IG50 in the assay with HL-60 [1] is 99.4 µM. The molecule further yielded an Activity in the assay with HL-60 [3] of 44%.

In the case of `CC1(C)CC[C@]23CC[C@]4(C)[C@@H](C(=O)C[C@@H]5[C@@]6(C)CC[C@H](O)C(C)(C)[C@@H]6CC[C@]54C)[C@@H]2[C@H]1OC3=O`, the IG50 in the assay on HL-60 [1] stood at 51.2 µM. Besides, the Activity in the assay with HL-60 [2] is less than 10%.

`CC1(C)CC[C@@]23CC[C@]4(C)[C@@](OC2=O)([C@@H]3C1)[C@H]1O[C@H]1[C@@H]1[C@@]2(C)CCC(=O)C(C)(C)[C@@H]2[C@H](O)C[C@]14C` showed an IG50 in the assay on HL-60 [1] of 41.8 µM. Further, in the assay on HL-60 [2], the Activity was less than 10%.

With `CC1(C)CC[C@@]23CC[C@]4(C)[C@@](OC2=O)([C@@H]3C1)[C@H]1O[C@H]1[C@@H]1[C@@]2(C)CC[C@H](O)C(C)(C)[C@@H]2[C@H](O)C[C@]14C`, in the assay with HL-60 [1], the IG50 was found to be 27.5 µM. This molecule also came in with an Activity in the assay on HL-60 [2] of less than 10%.

The molecule `CC1(C)CC[C@]2(C(=O)O)CC[C@]3(C)C(=CC[C@@H]4[C@@]5(C)CC[C@H](O)C(C)(C)[C@@H]5CC[C@]43C)[C@@H]2C1` [OLEANOLIC_ACID] returned an IG50 in the assay with HL-60 [1] of 8.9 µM. For the same molecule, in the assay with HL-60 [2], the Activity is recorded as less than 10%.

Turning to `CC1(C)CC[C@]2(C(=O)O)CC[C@]3(C)C(=CC[C@@H]4[C@@]5(C)CC[C@H](O)C(C)(C)[C@@H]5CC[C@]43C)[C@@H]2[C@@H]1O` [SIARESINOLIC ACID], the IG50 with HL-60 [1] came out at 29 µM. Also, the Activity with HL-60 [2] is recorded as less than 10%.

As to `CC1(C)CC[C@]2(C(=O)O)CC[C@]3(C)C(=CC[C@@H]4[C@@]5(C)CC[C@H](O)C(C)(C)[C@@H]5[C@H](O)C[C@]43C)[C@@H]2C1` [SUMARESINOLIC ACID], the IG50 in the assay with HL-60 [1] was 30.2 µM. In addition, the Activity with HL-60 [2] was less than 10%.
